From PubChem
Rows were chosen to be rich in hits. Some 5.8% of all compounds tested hit in one or more screens of this group.
T cruzi growth-1 – blocks T. cruzi growth in NIH3T3 culture; T. cruzi beta-gal in NIH3T3, GalScreen luminescence, 90 h; inhibition, % at 8.34 µM; 77,000 tested, 5.9% active;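 active = mean inhibition above about 93%, with at least 55% of replicates each passing it, limit read from the data, passing the limit was not always enough; inconclusive = only one of those two conditions holds; inactive = neither condition holds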
KDM4C inh – inhibitors of human demethylase GASC-1 KDM4C | Q9H3R0 | GST-KDM4C 2-372, H3K9me3 peptide, LANCE TR-FRET | inhibition, % at 12.5 µM | 96,000 tested, 0.15% active | AID 720574;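 active = mean replicate inhibition above about 25%, with at least 55% of replicates also reaching it, limit read from the data, passing the limit was not always enough; inconclusive = only one of those two conditions met; inactive = neither condition met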
Target sequence (Q9H3R0 2-372 limits assumed): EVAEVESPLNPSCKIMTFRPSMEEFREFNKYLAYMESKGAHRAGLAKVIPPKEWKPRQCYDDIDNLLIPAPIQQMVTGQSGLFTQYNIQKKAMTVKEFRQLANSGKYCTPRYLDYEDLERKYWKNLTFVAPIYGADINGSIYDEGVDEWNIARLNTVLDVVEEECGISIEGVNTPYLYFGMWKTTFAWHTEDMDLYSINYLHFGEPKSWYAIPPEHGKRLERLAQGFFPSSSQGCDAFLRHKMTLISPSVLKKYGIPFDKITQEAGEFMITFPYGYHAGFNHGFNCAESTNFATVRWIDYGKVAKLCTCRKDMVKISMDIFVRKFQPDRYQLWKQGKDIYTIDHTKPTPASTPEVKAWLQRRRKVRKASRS
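Material: GST-tagged GASC-1 (JMJD2C) catalytic fragment, aa 2-372 / Quantity: enzyme final amount 10 nM / Medium: HEPES buffer, pH 7.5, plus ascorbate / Doses: one test concentration per compound / Incubation: 30 min reaction, 60 min detection, RT / Measured by: LANCE TR-FRET / Read-out: inhibition from TR-FRET ratio decrease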
Pf Dd2 growth – inhibitors of Plasmodium falciparum Dd2 growth; P. falciparum Dd2 growth, SYBR Green, 72 h; hits give low values; activity change, % at 10 µM; 94,000 tested, 2.3% active; AID 1159554; in the data active = activity change below about -80%; inconclusive = no clear call, values can overlap the other calls
IDH1 R132H inh – blocks human IDH1 R132H reductase activity. O75874. diaphorase/resazurin fluorescence, 60 min. inhibition, % at 10 µM. 70,000 tested, 0.18% active. AID 624101; in the data active = inhibition above about 34%; inconclusive = no clear call, values can overlap the other calls; inactive = below about 11%
T cruzi growth-2 – Trypanosoma cruzi proliferation inhibition; shares compounds with T cruzi growth-1; T. cruzi beta-gal in NIH3T3, GalScreen luminescence, 90 h; inhibition, % at 8.35 µM; 5,600 tested, 72% active; AID 651739;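 active = mean replicate inhibition above about 95% and at least 55% of replicates individually reaching it, limit read from the data; inconclusive = only one of the two criteria is met; inactive = neither criterion is met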
T cruzi growth-3 – inhibitors of T. cruzi proliferation; shares compounds with T cruzi growth-1; T. cruzi beta-gal in NIH3T3, GalScreen luminescence, 90 h; inhibition, % at 2.09 µM; 5,600 tested, 21% active; AID 651740;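 active = mean inhibition above about 95%, with at least 55% of replicates also reaching it, limit read from the data; inconclusive = meets just one of the two conditions; inactive = meets neither condition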
3T3 cytotox – kills mouse NIH/3T3 fibroblasts | shares compounds with T cruzi growth-1 | NIH/3T3 viability, CellTiter-Glo ATP luminescence, 90 h | cytotoxicity (signal decrease), % at 8.35 µM | 5,600 tested, 14% active;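 active = mean signal decrease across replicates above about 35% based on untreated-well scatter, with enough replicates individually passing, limit read from the data; inconclusive = no rule stated though some were filed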
NIH3T3 tox 2 – kills mouse NIH/3T3 fibroblasts | inhibition, % at 24.9 µM | NIH/3T3 viability, CellTiter-Glo ATP luminescence, 90 h | shares compounds with T cruzi growth-1 | 5,600 tested, 56% active | AID 651744;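 active = mean loss of cell viability signal at or above a set limit, and enough replicates individually reaching it; inconclusive = meets only the mean limit or only the replicate share; inactive = meets neither condition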
Numbers stand for hits; - = inactive; ? = inconclusive; . = no result given.

SMILES | T cruzi growth-1 | KDM4C inh | Pf Dd2 growth | IDH1 R132H inh | T cruzi growth-2 | T cruzi growth-3 | 3T3 cytotox | NIH3T3 tox 2
O=C(Nc1ccc(F)cc1)N1CCCCN2[C@H](CO)[C@@H](c3ccc(C#CC4CC4)cc3)[C@@H]2C1 | 108 | - | - | . | 112 | - | - | 104
CO[C@@H]1CN(C)C(=O)c2cc(NC(=O)Nc3cccc(Cl)c3)ccc2OC[C@@H](C)NC[C@H]1C | - | - | - | - | . | . | . | .
CN(C)C(=O)[C@@H]1[C@@H](CO)[C@@H]2Cn3c(ccc(-c4cccc(F)c4)c3=O)[C@H]1N2Cc1ccccc1 | 103 | - | . | . | - | - | - | -
C[C@@H]1CN([C@H](C)CO)C(=O)Cc2cc(NS(=O)(=O)c3ccc(Cl)cc3)ccc2O[C@H]1CN(C)Cc1ccc(Cl)c(Cl)c1 | 97.1 | - | - | - | 107.5 | 107.2 | - | 102.5
O=C(C[C@@H]1C[C@H]2c3cc(NC(=O)Nc4ccc(C(F)(F)F)cc4)ccc3O[C@H]2[C@@H](CO)O1)NCc1ccc(Cl)cc1 | ? | - | - | - | 100 | - | - | -
OC[C@@H]1[C@@H](c2ccc(C#Cc3cccnc3)cc2)[C@H]2CN(Cc3ccccc3F)CCCCN12 | 104.5 | - | - | . | 106.8 | - | - | 101.8
CC(=O)Nc1ccc2c(c1)C(=O)N(C)[C@@H]1CC[C@@H](CC(=O)NCC3CCCCC3)O[C@H]1CO2 | 99 | - | - | . | - | - | - | -
COc1ccc(NC(=O)Nc2ccc3c(c2)C(=O)N([C@@H](C)CO)C[C@H](C)[C@H](CN(C)C(=O)Nc2ccc(C(F)(F)F)cc2)OCCCC[C@H](C)O3)cc1 | ? | - | - | - | 104 | 112 | - | -
C[C@H](CO)N1C[C@H](C)[C@H](CN(C)C(=O)Nc2ccc(C(F)(F)F)cc2)OCCCC[C@H](C)Oc2ccc(NC(=O)Nc3ccc(C(F)(F)F)cc3)cc2C1=O | 126.4 | - | - | . | 102.1 | 117.4 | - | -
C[C@@H]1CN([C@@H](C)CO)C(=O)Cc2cc(NC(=O)Cc3ccccc3)ccc2O[C@H]1CN(C)Cc1ccc(C(=O)Nc2ccccc2N)cc1 | . | - | - | - | . | . | . | .
C[C@@H]1CN([C@@H](C)CO)C(=O)c2cccc(NC(=O)Nc3ccc(C(F)(F)F)cc3)c2O[C@@H]1CN(C)Cc1ccc(-c2ccccc2)cc1 | ? | - | - | . | - | 114.1 | 92.4 | 103.7
N#C[C@H]1[C@H](c2ccc(-c3cccc(F)c3)cc2)[C@H](CO)N1S(=O)(=O)c1cccc(F)c1 | 96 | - | - | . | 108 | - | 37 | 57
COc1ccccc1C#Cc1ccc2c(c1)O[C@@H](CN(C)Cc1cncnc1)[C@@H](C)CN([C@@H](C)CO)S2(=O)=O | - | - | - | - | . | . | . | .
O=C(Nc1ccc(F)cc1)N1CCCCN2[C@H](CO)[C@H](c3ccc(C4=CCCCC4)cc3)[C@@H]2C1 | 118 | - | - | . | 107 | 98 | - | 63
COc1ccccc1C#Cc1ccc2c(c1)O[C@@H](CN(C)Cc1ccncc1)[C@H](C)CN([C@H](C)CO)S2(=O)=O | 121 | - | ? | - | 96 | 97 | 83 | 105
O=c1cc(-c2ccc(O)cc2)oc2cc(OC3OC(CO)C(O)C(O)C3OC3OCC(O)(CO)C3O)cc(O)c12 (configuration not stated) | . | . | . | - | . | . | . | .
C[C@@H]1CCCCO[C@H](CN(C)S(=O)(=O)c2ccc(Cl)cc2)[C@H](C)CN([C@H](C)CO)C(=O)c2cc(NC(=O)c3ccncc3)ccc2O1 | 100.8 | - | - | . | 99.8 | - | 38.3 | -
O=C(c1ccccc1)c1cc(Br)ccc1NC(=O)C1CC=CCC1C(=O)O (configuration not stated) | . | . | . | - | . | . | . | .
COc1cccc(-c2ccc([C@H]3[C@@H](C#N)N(C(=O)Cc4ccccc4)[C@@H]3CO)cc2)c1 | 97 | - | - | . | 110 | - | - | 43
CN(CC(=O)Nc1ccc(F)cc1F)S(=O)(=O)c1ccccc1 | . | . | . | - | . | . | . | .
CC(C)CC#Cc1cnc2c(c1)C(=O)N([C@@H](C)CO)C[C@@H](C)[C@@H](CN(C)Cc1cccc(F)c1)O2 | 99 | - | - | - | 106 | - | - | 45
COc1ccc(NC(=O)Nc2ccc3c(c2)[C@H]2C[C@@H](CC(=O)NCCc4ccccc4)O[C@@H](CO)[C@H]2O3)cc1 | 157 | - | - | - | 112 | 98 | - | -
CCc1csc(N2[C@H](CO)[C@@H](c3ccc(-c4cccc(F)c4)cc3)[C@@H]2C#N)n1 | - | - | - | . | . | . | . | .
N#C[C@@H]1[C@@H](c2ccc(C#Cc3cccnc3)cc2)[C@@H](CO)N1C(=O)C1CC1 | - | - | - | . | . | . | . | .
O=C(CCCN1C(=O)c2ccccc2C1=O)Nc1cccc(Cl)c1Cl | . | . | . | - | . | . | . | .
SMILES | T cruzi growth-1 | KDM4C inh | Pf Dd2 growth | IDH1 R132H inh | T cruzi growth-2 | T cruzi growth-3 | 3T3 cytotox | NIH3T3 tox 2
COc1ccc(NC(=O)CN(c2ccc(Cl)c(Cl)c2)S(C)(=O)=O)cc1OC | . | . | . | - | . | . | . | .
C[C@H](CO)N1C[C@H](C)[C@H](CN(C)Cc2ccc3c(c2)OCO3)Oc2c(NC(=O)Nc3ccc(C(F)(F)F)cc3)cccc2C1=O | 103 | - | - | - | 108 | 103 | - | 103
C[C@@H]1CN([C@@H](C)CO)C(=O)c2cccc(NC(=O)Nc3ccc(F)cc3)c2O[C@H]1CN(C)Cc1ccc(Oc2ccccc2)cc1 | ? | - | - | - | 96 | - | - | 55
COc1ccc2c3c([nH]c2c1)[C@@H](CO)N(Cc1ccc(F)cc1)CC31CCN(C(C)=O)CC1 | . | . | - | . | . | . | . | .
COc1ccc(C#Cc2ccc([C@@H]3[C@H]4CN(Cc5ccccc5F)CCCCN4[C@H]3CO)cc2)cc1 | - | - | - | . | . | . | . | .
C[C@H]1CCCCO[C@H](CN(C)Cc2ccc3c(c2)OCO3)[C@@H](C)CN([C@@H](C)CO)C(=O)c2cc(NC(=O)NC3CCCCC3)ccc2O1 | 100 | - | . | . | 108 | - | - | 102
C[C@@H]1CN([C@H](C)CO)C(=O)c2cc(NC(=O)Nc3ccc(C(F)(F)F)cc3)ccc2O[C@@H](C)CCCCO[C@H]1CN(C)Cc1ccc(C(F)(F)F)cc1 | - | - | ? | - | . | . | . | .
